Laboratory results: ChEMBL document CHEMBL1777787, “Identification of 4H,6H-[2]benzoxepino[4,5-c][1,2]oxazoles as novel squalene synthase inhibitors” (Bioorg Med Chem Lett, 2011)
pIC50: −log10 of the molar value.

Tests used:
Squalene synthase = target: T1, Squalene synthase (Homo sapiens, UniProt P37268); assay: Inhibition of recombinant squalene synthase assessed as conversion of trans,trans-[1-3H]farnesyl pyrophosphate to [3H]squalene after 10 mins by liquid scintillation counting
T1 sequence (P37268 whole entry): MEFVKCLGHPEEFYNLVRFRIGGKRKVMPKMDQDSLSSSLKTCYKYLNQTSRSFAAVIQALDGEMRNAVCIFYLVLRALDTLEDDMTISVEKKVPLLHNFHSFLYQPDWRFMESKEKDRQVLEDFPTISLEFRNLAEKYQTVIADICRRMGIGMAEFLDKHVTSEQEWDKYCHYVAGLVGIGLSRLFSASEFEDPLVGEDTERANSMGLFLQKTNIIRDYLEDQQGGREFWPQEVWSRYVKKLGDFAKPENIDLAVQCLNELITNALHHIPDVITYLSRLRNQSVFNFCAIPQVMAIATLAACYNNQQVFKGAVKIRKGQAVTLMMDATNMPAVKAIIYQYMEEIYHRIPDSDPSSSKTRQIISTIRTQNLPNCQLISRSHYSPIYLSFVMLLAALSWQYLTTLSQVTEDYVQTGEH
Outline: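 Recombinant SQS in 1 mM NADPH, 5 mM DTT, 10% PBS, 10 mM sodium fluoride and 0.5 mM MgCl₂, pH 7.5. Compounds were added from DMSO at defined concentrations. The reaction was started with farnesyl pyrophosphate plus 0.2 nM trans,trans-[1-³H]-farnesyl pyrophosphate, run 10 min at 37 °C, then extracted with chloroform/methanol. IC50 values are means of three experiments.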

[1] = Stability in human liver microsomes assessed as compound remaining after 60 mins; type: ADME, Microsome; settings: read-out: Stability
Mus musculus [2] = assay: In vivo inhibition of squalene synthase in NMRI mouse assessed as inhibition of hepatic [14C]cholesterol biosynthesis at 3 mg/kg, po measured after 1 hr by liquid scintillation counting
Mus musculus [3] = assay: In vivo inhibition of squalene synthase in NMRI mouse assessed as inhibition of hepatic [14C]cholesterol biosynthesis at 1 mg/kg, po measured after 1 hr by liquid scintillation counting

Row | SMILES | pIC50 (Squalene synthase) | remaining at 1 h [1] [%] | inhibition in vivo at 3 mg/kg (Mus musculus [2]) [%] | inhibition in vivo at 1 mg/kg (Mus musculus [3]) [%]
1 | COc1cccc([C@@H]2O[C@@H](CC(=O)O)c3noc(C(C)C)c3-c3ccc(Cl)cc32)c1OC | 5.85 |  |  | 
2 | COc1cccc([C@H]2O[C@H](CC(=O)O)c3noc(C(C)C)c3-c3ccc(Cl)cc32)c1OC | 7.25 | 100 | 58 | 
3 | COc1cccc([C@H]2O[C@H](CC(=O)N3CC[C@@H](O)C3)c3noc(C(C)C)c3-c3ccc(Cl)cc32)c1OC | 6.79 |  |  | 
4 | COc1cccc([C@H]2O[C@H](CC(=O)N3CCC(CC(=O)O)CC3)c3noc(C(C)C)c3-c3ccc(Cl)cc32)c1OC | 6.88 | 91 | 80 | 
5 | COc1cccc([C@H]2O[C@H](CC(=O)N3CCC(C(=O)O)CC3)c3noc(C(C)C)c3-c3ccc(Cl)cc32)c1OC | 6.95 |  |  | 
6 | COc1cccc([C@H]2O[C@H](CC(=O)O)C(=O)N(CC(C)(C)CO)c3ccc(Cl)cc32)c1OC | 6.65 |  |  | 
7 | COc1cccc([C@H]2O[C@H](CC(=O)N3CCC(CC(=O)O)CC3)C(=O)N(CC(C)(C)CO)c3ccc(Cl)cc32)c1OC | 6.59 | 37 |  | 
8 | COc1cccc(C2OC(CC(=O)O)c3noc(C(C)C)c3-c3ccc(Cl)cc32)c1OC (single isomer, unassigned; enantiomer 2) | 5.26 |  |  | 
9 | COc1cccc(C2OC(CC(=O)O)c3noc(C(C)C)c3-c3ccc(Cl)cc32)c1OC (single isomer, unassigned; enantiomer 3) | 6.77 | 64 | 31 | 
10 | COc1cccc([C@H]2O[C@H](CC(=O)N3CCC(CC(=O)O)CC3)C(=O)N(CC(C)(C)COC(C)=O)c3ccc(Cl)cc32)c1OC [LAPAQUISTAT ACETATE] | 6.67 | 7 | 73 | 59
